# Unmarked numbers belong to inactive results. Calls of active or inactive are those of the source.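 How the source made its calls: active means inhibition above 10%; inactive means the rest.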
# Biological target: Hexokinase-4 (Homo sapiens) (UniProt P35557)
# Experiment: hGlck enzyme activity off-target inhibitors – biochemical, recombinant hGlck, counter-screen for TbHK1 inhibitor project (AID 492951)
# Details: G6PDH-coupled NADH absorbance 340 nm, at 10 µM; active compounds read high
# Summary of the method: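 Test system: purified recombinant human glucokinase (HK4) with G6PDH coupling enzyme / Reagent: 20 mM glucose as reaction starter, plus 1 mM ATP / Timing: 10 min room-temperature compound-enzyme preincubation before glucose addition / Measured by: A340 of NADH / Repeats: three replicates per compound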
# Sequence of Hexokinase-4 (Homo sapiens) (P35557 whole entry, looked up): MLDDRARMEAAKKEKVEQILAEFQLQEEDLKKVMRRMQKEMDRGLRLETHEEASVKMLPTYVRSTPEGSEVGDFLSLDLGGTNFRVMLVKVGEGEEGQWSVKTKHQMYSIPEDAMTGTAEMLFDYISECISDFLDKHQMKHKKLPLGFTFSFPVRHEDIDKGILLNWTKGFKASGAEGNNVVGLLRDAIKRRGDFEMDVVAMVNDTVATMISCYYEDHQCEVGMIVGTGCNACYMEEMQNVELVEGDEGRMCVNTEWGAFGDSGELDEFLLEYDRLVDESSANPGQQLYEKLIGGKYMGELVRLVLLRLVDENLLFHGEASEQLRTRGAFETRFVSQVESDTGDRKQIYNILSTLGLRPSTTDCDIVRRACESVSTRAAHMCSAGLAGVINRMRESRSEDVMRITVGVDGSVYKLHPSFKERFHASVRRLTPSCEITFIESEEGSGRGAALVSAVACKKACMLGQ
Structure (SMILES),outcome,inhibition
Cc1ccccc1N1Cc2ccccc2C1=O,inactive,
Cc1ccc(C(=O)Nc2cc(Cl)ccc2C(=O)O)cc1C,inactive,
COc1ccc(C(=O)NC(CC(=O)O)c2ccccc2)cc1 (stereo not drawn),,4%
O=c1c2ccccc2on1-c1ccccc1,inactive,
COc1ccc(C(=O)Nc2ccccc2C(=O)O)cc1Cl,,11.9% (active)
O=C(Nc1cc(Cl)ccc1C(=O)O)c1ccc(-c2cccs2)cc1,,30.3% (active)
CN(C)c1cccc(NC(=O)Cn2sc3ccccc3c2=O)c1,,16.7% (active)
COc1ccc(C(=O)Nc2cc(C(F)(F)F)ccc2C(=O)O)cc1,,10.5% (active)
O=C(Nc1cc(Cl)ccc1C(=O)O)c1ccc2ccccc2c1,,11.5% (active)
COc1ccc2sn(-c3ccccc3)c(=O)c2c1,,13.6% (active)
O=C1c2ccccc2S(=O)N1c1ccc(Cl)cc1 (stereo not drawn),,37.2% (active)
CN(C)S(=O)(=O)c1cccc(-n2sc3ccccc3c2=O)c1,,22.1% (active)
O=C(Cn1sc2ccccc2c1=O)NCc1ccccc1,inactive,
CC1(c2ccc(C(=O)Nc3cc(Cl)ccc3C(=O)O)cc2)CC1,inactive,
O=C(Nc1cc(Cl)ccc1C(=O)O)c1ccc(Cl)cc1,inactive,
O=C(Cn1sc2cc(F)ccc2c1=O)Nc1ccccc1,,39.6% (active)
COc1cccc(-n2sc3ccccc3c2=O)c1,,49.9% (active)
O=C(Nc1cc(Cl)ccc1C(=O)O)c1cocn1,inactive,
COc1ccc(C(=O)Nc2cc(F)ccc2C(=O)O)cc1,inactive,

Structure (SMILES),outcome,inhibition
Cc1ccc(C(=O)Nc2cc(Cl)ccc2C(=O)O)c(C)c1,,12.5% (active)
O=C(Nc1ccc([N+](=O)[O-])cc1Cl)c1cc(Cl)ccc1O,,32.1% (active)
O=c1c2cc(N3CCOCC3)ccc2sn1-c1ccccc1,inactive,
Cc1ccc(-n2sc3ccccc3c2=O)cc1,,26.1% (active)
Cc1ccccc1-n1sc2cc(F)ccc2c1=O,inactive,
CCOC(=O)Cn1sc2ccccc2c1=O,inactive,
COc1cccc(NC(=O)Cn2sc3ccccc3c2=O)c1,,2.9%
COc1ccc(-c2nc3c(Cl)c(Cl)ccc3c(=O)o2)cc1,,9.2%
Cc1ccc(C(=O)Nc2cc(Cl)ccc2C(=O)O)cc1,inactive,
COc1ccc(C(=O)Nc2cc(Cl)ccc2C(=O)O)cc1,,7.8%
CCC(C)(C)c1ccc(C(=O)Nc2cc(Cl)ccc2C(=O)O)cc1,,26% (active)
O=C(Cn1sc2ccccc2c1=O)Nc1ccccc1C(F)(F)F,,11.1% (active)
CC(C)(C)c1ccc(C(=O)Nc2c(C(=O)O)ccc(Cl)c2Cl)cc1,inactive,
COc1ccc(C(=O)Nc2ccc(Cl)cc2C(=O)O)cc1,inactive,
COc1cccc(C(=O)Nc2cc(Cl)ccc2C(=O)O)c1,inactive,
O=c1c2cc(F)ccc2sn1-c1ccccc1,,50.1% (active)
COc1ccc(C(=O)O)c(NC(=O)c2ccc(Cl)cc2)c1,,15.8% (active)
O=c1c2cc(F)c(F)cc2sn1-c1ccccc1,,16.9% (active)
CC(C)(C)c1ccc(C(=O)Nc2cc(Cl)c(F)cc2C(=O)O)cc1,inactive,

# Reference: PubChem BioAssay AID492951 (Molecular Libraries Program, Specialized Chemistry Center, …, 2010)
